Source: PubChem BioAssay (several laboratories)
Shown are actives, neighbours in structure and some others; about 2.5% of the full set was active somewhere.
TRPC6 activator: mouse TRPC6 channel activators, primary screen, cell-based, HEK293, membrane potential dye; Short transient receptor potential channel 6 (Mus musculus), Q61143; HEK293-TRPC6 membrane potential dye fluorescence; hits give high values; B-score at 10 µM; hit rate 0.13% among 310,000; AID 2550, 2010;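 active = B-score of the integrated fluorescence ratio above library mean plus 3 SD, and starting fluorescence ratio within library mean plus 5 SD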;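 note: higher score means more depolarization so channel activation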
Target sequence (Q61143 whole entry, looked up): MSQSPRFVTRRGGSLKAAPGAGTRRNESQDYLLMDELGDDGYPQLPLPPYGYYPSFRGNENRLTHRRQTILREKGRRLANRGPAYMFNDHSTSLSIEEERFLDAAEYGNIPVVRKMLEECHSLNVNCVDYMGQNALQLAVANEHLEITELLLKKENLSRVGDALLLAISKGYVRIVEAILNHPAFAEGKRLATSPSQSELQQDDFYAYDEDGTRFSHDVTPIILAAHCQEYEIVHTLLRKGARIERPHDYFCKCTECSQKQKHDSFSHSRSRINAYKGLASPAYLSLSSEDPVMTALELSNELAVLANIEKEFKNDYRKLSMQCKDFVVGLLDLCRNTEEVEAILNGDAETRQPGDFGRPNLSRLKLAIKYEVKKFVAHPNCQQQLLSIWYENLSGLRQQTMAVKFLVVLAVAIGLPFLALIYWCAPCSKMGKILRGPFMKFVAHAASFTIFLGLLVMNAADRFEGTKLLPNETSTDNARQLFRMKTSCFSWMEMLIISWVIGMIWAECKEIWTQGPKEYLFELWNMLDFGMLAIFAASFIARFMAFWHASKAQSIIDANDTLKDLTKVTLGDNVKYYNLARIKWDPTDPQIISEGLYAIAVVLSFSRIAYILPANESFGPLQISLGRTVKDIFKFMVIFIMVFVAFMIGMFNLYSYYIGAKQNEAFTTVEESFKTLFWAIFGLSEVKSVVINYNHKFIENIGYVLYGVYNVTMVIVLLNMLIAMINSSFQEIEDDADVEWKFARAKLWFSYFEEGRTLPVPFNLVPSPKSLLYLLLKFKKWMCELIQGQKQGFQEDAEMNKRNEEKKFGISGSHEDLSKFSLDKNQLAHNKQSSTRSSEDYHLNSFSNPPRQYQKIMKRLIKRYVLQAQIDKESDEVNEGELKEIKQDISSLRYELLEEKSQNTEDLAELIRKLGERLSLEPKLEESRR
Pemphigus Ab inh: inhibitors of pemphigus antibody binding to DSG3, primary screen, biochemical, bead-based, flow cytometry, scFv-GFP; hit rate 0.48% among 310,000; DSG3-coupled beads, scFv-anti-DSG3-GFP binding; hits give low values; AID 588358, 2011; Desmoglein-3 (Homo sapiens), P32926; binding (percent of control), % at 10 µM;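 active = binding more than 3 SD below its plate's average and above zero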;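 note: hits lower antibody fragment binding to DSG3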
TRPC4 block: inhibitors of mouse TRPC4 channel, primary screen, Fluo4 calcium, HEK293 TRPC4beta/mu-opioid cells | DAMGO-evoked Fluo4 calcium flux; hits give low values | B-score at 10 µM | hit rate 0.39% among 300,000 | AID 2247, 2010;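 active = B-score over 3 SD under the library average, no early fluorescence shift, positive overall ratio signal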
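System: stable TRPC4beta/mu-opioid receptor HEK293 cells; Dosing: single-point compound dosing; Measured by: Fluo4 Ca2+ flux fluorescence; Read-out basis: per-well B score of integrated baseline-normalized Fluo4 ratio.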
TRPC4 act: activators of mouse TRPC4 channel, primary screen, Fluo4 calcium, HEK293 TRPC4beta/mu-opioid cells; B-score at 10 µM; hit rate 0.49% among 310,000; AID 2237, 2010; Short transient receptor potential channel 4 (Mus musculus), Q9QUQ5; Fluo4 calcium fluorescence; hits give high values;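 active = B-score above 5 SD of library B-scores, and initial fluorescence ratio not above library mean plus 5 SD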;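 note: positive B-score marks a calcium rise read as TRPC4 activation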
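Assay system: HEK293 stable line with TRPC4beta plus mu-opioid receptor. Times: dye 45 min RT, read 110 s. Measured by: kinetic Fluo4 calcium fluorescence. Measure: B score of integrated ratio. Controls: assay buffer as low control, maximal DAMGO as high control.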
TRPC4 PAM: positive allosteric modulators of TRPC4, primary screen, cell-based, mouse TRPC4beta, HEK293 mu-opioid, Fluo-4 calcium. Short transient receptor potential channel 4 (Mus musculus), Q9QUQ5. DAMGO EC20, Fluo-4 Ca2+ flux; hits give high values. B-score at 10 µM. hit rate 0.42% among 310,000. AID 2227, 2009;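 active = B-score of calcium response area above 5 SD of library B-scores, with initial fluorescence ratio within 5 SD of library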;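 note: B-score of integrated fluorescence ratio over time as area under calcium response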
TRPC6 inhibitor: mouse TRPC6 channel inhibitors, primary screen, cell-based, HEK293, membrane potential dye; B-score at 10 µM; hit rate 1.1% among 310,000; ACh-evoked depolarization; hits give low values; Short transient receptor potential channel 6 (Mus musculus), Q61143;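 active = B-score under library mean minus 3 SD, initial fluorescence not abnormally high, positive integrated signal ratio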;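 note: B-score derived from integrated fluorescence ratio over the kinetic read; more negative B-score means stronger inhibition of depolarization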
HEK293 TRPC6 ctr: parental HEK293 membrane potential modulation, confirmation, counter-screen for TRPC6 modulator project, cell-based; membrane potential signal change, % at 10 µM; AID 488924, 2010; shares compounds with TRPC6 inhibitor; hit rate 51% among 2,400; membrane potential dye fluorescence;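 active = membrane potential signal moves up or down beyond 5 SD from buffer-only wells, on both duplicate plates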
HEK293 MPD ctr 2: second check of TRPC6 modulator effects in parental HEK293 cells; shares compounds with TRPC6 inhibitor; membrane potential dye fluorescence; after compound, maximal acetylcholine stimulation; inhibition, % at 10 µM; hit rate 14% among 2,400;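 active = membrane potential signal drops by more than 5 SD from the mean control signal, in both duplicate plates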;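 note: plate controls were acetylcholine ECmax control wells for no effect and buffer only wells for full effect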
TRPC4/MOR mod: TRPC4 modulation by TRPC6 hit compounds, confirmation, selectivity assay for TRPC6 modulator project, cell-based, HEK293 TRPC4/mu-opioid, membrane potential dye, mouse. membrane potential fluorescence. hit rate 69% among 2,400. percent change from control (negative = decrease, positive = increase), % at 10 µM. shares compounds with TRPC6 inhibitor;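 active = membrane potential signal moved up or down beyond 5 SD of buffer control wells, in both duplicate plates, actives on both sides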;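 note: plate controls were assay buffer wells for no effect and DAMGO maximal-effect wells for full effect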
TRPC4 ctr inh 2: second selectivity test of TRPC6 modulators against mouse TRPC4 | shares compounds with TRPC6 inhibitor | HEK293 TRPC4/mu-opioid, membrane potential dye fluorescence; stimulated with maximal-effect DAMGO | inhibition, % at 10 µM | hit rate 55% among 2,400;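 active = drop in membrane potential signal beyond 5 SD of the control wells in both duplicate plates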;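 note: TRPC4 counter screen for TRPC6 hits run under conditions tuned for TRPC6 not TRPC4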
TRPC6 inh conf: mouse TRPC6 channel inhibitors, confirmation, HEK293 cells, membrane potential dye, duplicate | shares compounds with TRPC6 inhibitor | hit rate 43% among 3,300 | ACh-evoked depolarization | inhibition, % at 10 µM | AID 488960, 2010;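 active = fluorescence ratio falls more than 5 SD below the full-stimulation control mean, in both duplicate runs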;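 note: integrated fluorescence ratio of peak minus minimum over baseline after agonist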
TRPC6 act conf: mouse TRPC6 channel activators, confirmation, HEK293 cells, membrane potential dye, duplicate | shares compounds with TRPC6 inhibitor | HEK293-TRPC6 membrane potential dye fluorescence, FDSS | activation, % at 10 µM | hit rate 11% among 2,800;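 active = ratio signal rise beyond 5 SD above unstimulated control wells' mean, seen in both duplicate runs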;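 note: plate controls were buffer EC0 wells for no effect and acetylcholine ECmax response for full effect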
* = called active by the depositor; i = inactive; . = no result given.

SMILES	TRPC6 activator	Pemphigus Ab inh	TRPC4 block	TRPC4 act	TRPC4 PAM	TRPC6 inhibitor	HEK293 TRPC6 ctr	HEK293 MPD ctr 2	TRPC4/MOR mod	TRPC4 ctr inh 2	TRPC6 inh conf	TRPC6 act conf
CCOc1cc(/C=N/NC(=O)c2ccccn2)ccc1OC(=O)c1ccc(F)cc1	i	107	i	i	i	-5.3*	i	i	i	i	i	i
CC(C)C(=O)Nc1c2c(nc3ccccc13)N(C)CC2	i	94	i	i	i	i	.	.	.	.	.	.
CCOC(=O)C1CCN(C(=O)c2cccc(S(=O)(=O)Nc3ccc(C)cc3C)c2)CC1	i	104	i	i	i	-5.3*	i	i	12%*	i	36%*	.
COc1ccccc1C(=O)N/N=C(\C)c1ccc(NC(=O)Cc2ccccc2)cc1	i	101	i	i	i	i	.	.	.	.	.	.
CCOC(=O)c1cccc(NC(=O)CC2Oc3ccccc3NC2=O)c1 (configuration not stated)	i	99	i	i	i	-6*	i	i	i	i	i	i
Cc1ccc(N=Nc2c(=O)[nH]n3c(C)cc(C)nc23)cc1	i	94	i	i	14*	-6.1*	-134%*	i	-14%*	i	41%*	i
CCOC(=O)c1nc(NCc2cccc(OC)c2)c2ccccc2n1	i	92	i	i	i	i	.	.	.	.	.	.
O=C(NCc1ccc(F)cc1)c1c2c(nc3ccccc13)CCN(Cc1ccccc1)C2	i	.	i	i	i	i	.	.	.	.	.	.
C/C(N)=C(/C#N)C(=O)COC(=O)c1ccncc1	i	99	i	i	i	i	.	.	.	.	.	.
O=C(Nc1ccccc1N1CCCCC1)c1ccc(Cl)c([N+](=O)[O-])c1	i	106	i	i	i	i	.	.	.	.	.	.
COc1cnc(-c2ccccn2)nc1Oc1cccc(Cl)c1	i	98	i	i	i	-5.5*	i	i	i	i	i	i
